ChEMBL document CHEMBL5058577, “EUbOPEN Chemogenomics Library 2 (Multiplex)” (2022)

Tested on: Fibroblast
Experiment: Multiplex assay against human fibroblast
Format: toxicity, cell-based
Summary of the method: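 With compound added, live cells were imaged on a CQ1 microscope at 37°C and 5% CO2; staining with Hoechst33342, BioTracker Green Microtubule Cytoskeleton Dye, MitoTracker Red and Annexin V Alexa Fluor 680 had been done at seeding. The CellPathfinder machine-learning gating scheme split cells into Hoechst high-intensity objects or normal cells, normal cells into healthy, pyknosed or fragmented nuclei, and pyknosed cells into mitotic or apoptotic. The tubulin, mitochondrial-mass and membrane-permeability phenotypes are per cents of healthy-nucleus cells.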

[1] = 12 h, 1 µM, compound concentration 1 uM, replicate 1
[2] = 12 h, 1 µM, compound concentration 1 uM, replicate 2
[3] = 12 h, 10 µM, compound concentration 10 uM, replicate 1
[4] = 12 h, 10 µM, compound concentration 10 uM, replicate 2
[5] = 24 h, 1 µM, compound concentration 1 uM, replicate 1
[6] = 24 h, 1 µM, compound concentration 1 uM, replicate 2
[7] = 24 h, 10 µM, compound concentration 10 uM, replicate 1
[8] = 24 h, 10 µM, compound concentration 10 uM, replicate 2
[9] = 48 h, 1 µM, compound concentration 1 uM, replicate 1
[10] = 48 h, 1 µM, compound concentration 1 uM, replicate 2
[11] = 48 h, 10 µM, compound concentration 10 uM, replicate 1
[12] = 48 h, 10 µM, compound concentration 10 uM, replicate 2

## C=CCN1C[C@H](C(=O)N(CCCN(C)C)C(=O)NCC)C[C@@H]2c3cccc4[nH]cc(c34)C[C@H]21 [CABERGOLINE]
[1]
  Population Apoptotic (%): 69%
  Population Fragmented Nuclei (%): 13%
  Population Healthy Nuclei (%): 78%
  Population Hoechst High Intensity Objects (%): 6%
  Population Membrane Permeable-Phenotype (%): 0%
  Population Mitochondria Different-Phenotype (%): 2%
  Population Mitotic Cells (%): 30%
  Population Normal (%): 93%
  Population Pyknosed Nuclei (%): 7%
  Population Tubulin-Different-Phenotype (%): 26%
  Total Cell Count: 186
[2]
  Population Apoptotic (%): 35%
  Population Fragmented Nuclei (%): 20%
  Population Healthy Nuclei (%): 46%
  Population Membrane Permeable-Phenotype (%): 4%
  Population Mitochondria Different-Phenotype (%): 1%
  Population Mitotic Cells (%): 64%
  Population Pyknosed Nuclei (%): 33%
  Population Tubulin-Different-Phenotype (%): 25%
  Total Cell Count: 144
[3]
  Population Apoptotic (%): 50%
  Population Fragmented Nuclei (%): 25%
  Population Healthy Nuclei (%): 64%
  Population Hoechst High Intensity Objects (%): 3%
  Population Membrane Permeable-Phenotype (%): 0%
  Population Mitochondria Different-Phenotype (%): 11%
  Population Mitotic Cells (%): 50%
  Population Normal (%): 96%
  Population Pyknosed Nuclei (%): 10%
  Population Tubulin-Different-Phenotype (%): 46%
  Total Cell Count: 248
[4]
  Population Apoptotic (%): 35%
  Population Fragmented Nuclei (%): 44%
  Population Healthy Nuclei (%): 39%
  Population Hoechst High Intensity Objects (%): 5%
  Population Membrane Permeable-Phenotype (%): 6%
  Population Mitochondria Different-Phenotype (%): 10%
  Population Mitotic Cells (%): 64%
  Population Normal (%): 94%
  Population Pyknosed Nuclei (%): 16%
  Population Tubulin-Different-Phenotype (%): 53%
  Total Cell Count: 178
[5]
  Population Apoptotic (%): 68%
  Population Fragmented Nuclei (%): 15%
  Population Healthy Nuclei (%): 74%
  Population Hoechst High Intensity Objects (%): 4%
  Population Membrane Permeable-Phenotype (%): 1%
  Population Mitochondria Different-Phenotype (%): 3%
  Population Mitotic Cells (%): 31%
  Population Normal (%): 95%
  Population Pyknosed Nuclei (%): 10%
  Population Tubulin-Different-Phenotype (%): 33%
  Total Cell Count: 198
[6]
  Population Apoptotic (%): 44%
  Population Fragmented Nuclei (%): 24%
  Population Healthy Nuclei (%): 46%
  Population Hoechst High Intensity Objects (%): 6%
  Population Membrane Permeable-Phenotype (%): 3%
  Population Mitotic Cells (%): 55%
  Population Normal (%): 93%
  Population Pyknosed Nuclei (%): 29%
  Population Tubulin-Different-Phenotype (%): 39%
  Total Cell Count: 132
[7]
  Population Apoptotic (%): 73%
  Population Fragmented Nuclei (%): 28%
  Population Healthy Nuclei (%): 65%
  Population Hoechst High Intensity Objects (%): 1%
  Population Membrane Permeable-Phenotype (%): 0%
  Population Mitochondria Different-Phenotype (%): 7%
  Population Mitotic Cells (%): 26%
  Population Normal (%): 98%
  Population Pyknosed Nuclei (%): 5%
  Population Tubulin-Different-Phenotype (%): 44%
  Total Cell Count: 274
[8]
  Population Apoptotic (%): 43%
  Population Fragmented Nuclei (%): 43%
  Population Healthy Nuclei (%): 46%
  Population Hoechst High Intensity Objects (%): 10%
  Population Membrane Permeable-Phenotype (%): 2%
  Population Mitochondria Different-Phenotype (%): 5%
  Population Mitotic Cells (%): 56%
  Population Normal (%): 89%
  Population Pyknosed Nuclei (%): 9%
  Population Tubulin-Different-Phenotype (%): 53%
  Total Cell Count: 181
[9]
  Population Apoptotic (%): 56%
  Population Fragmented Nuclei (%): 15%
  Population Healthy Nuclei (%): 75%
  Population Hoechst High Intensity Objects (%): 5%
  Population Membrane Permeable-Phenotype (%): 0%
  Population Mitochondria Different-Phenotype (%): 6%
  Population Mitotic Cells (%): 43%
  Population Normal (%): 94%
  Population Pyknosed Nuclei (%): 8%
  Population Tubulin-Different-Phenotype (%): 34%
  Total Cell Count: 189
[10]
  Population Apoptotic (%): 58%
  Population Fragmented Nuclei (%): 24%
  Population Healthy Nuclei (%): 54%
  Population Hoechst High Intensity Objects (%): 7%
  Population Membrane Permeable-Phenotype (%): 6%
  Population Mitochondria Different-Phenotype (%): 1%
  Population Mitotic Cells (%): 41%
  Population Normal (%): 92%
  Population Pyknosed Nuclei (%): 21%
  Population Tubulin-Different-Phenotype (%): 33%
  Total Cell Count: 156
[11]
  Population Apoptotic (%): 72%
  Population Fragmented Nuclei (%): 24%
  Population Healthy Nuclei (%): 68%
  Population Hoechst High Intensity Objects (%): 4%
  Population Membrane Permeable-Phenotype (%): 1%
  Population Mitochondria Different-Phenotype (%): 4%
  Population Mitotic Cells (%): 27%
  Population Normal (%): 95%
  Population Pyknosed Nuclei (%): 6%
  Population Tubulin-Different-Phenotype (%): 46%
  Total Cell Count: 282
[12]
  Population Apoptotic (%): 46%
  Population Fragmented Nuclei (%): 52%
  Population Healthy Nuclei (%): 37%
  Population Hoechst High Intensity Objects (%): 5%
  Population Membrane Permeable-Phenotype (%): 6%
  Population Mitochondria Different-Phenotype (%): 11%
  Population Mitotic Cells (%): 53%
  Population Normal (%): 94%
  Population Pyknosed Nuclei (%): 9%
  Population Tubulin-Different-Phenotype (%): 44%
  Total Cell Count: 170

## O=C(O)CCC/C=C\CC1C(O)CC(O)C1/C=C/C(O)COc1cccc(Cl)c1 (stereo not drawn) [CLOPROSTENOL]
[1]
  Population Apoptotic (%): 41%
  Population Fragmented Nuclei (%): 15%
  Population Healthy Nuclei (%): 68%
  Population Hoechst High Intensity Objects (%): 0%
  Population Membrane Permeable-Phenotype (%): 0%
  Population Mitochondria Different-Phenotype (%): 2%
  Population Mitotic Cells (%): 58%
  Population Normal (%): 100%
  Population Pyknosed Nuclei (%): 15%
  Population Tubulin-Different-Phenotype (%): 22%
  Total Cell Count: 153
[2]
  Population Apoptotic (%): 20%
  Population Fragmented Nuclei (%): 22%
  Population Healthy Nuclei (%): 52%
  Population Hoechst High Intensity Objects (%): 2%
  Population Membrane Permeable-Phenotype (%): 8%
  Population Mitotic Cells (%): 80%
  Population Normal (%): 97%
  Population Pyknosed Nuclei (%): 25%
  Population Tubulin-Different-Phenotype (%): 52%
  Total Cell Count: 141
[3]
  Population Apoptotic (%): 38%
  Population Fragmented Nuclei (%): 23%
  Population Healthy Nuclei (%): 58%
  Population Hoechst High Intensity Objects (%): 12%
  Population Membrane Permeable-Phenotype (%): 0%
  Population Mitochondria Different-Phenotype (%): 4%
  Population Mitotic Cells (%): 61%
  Population Normal (%): 87%
  Population Pyknosed Nuclei (%): 18%
  Population Tubulin-Different-Phenotype (%): 31%
  Total Cell Count: 212
[4]
  Population Apoptotic (%): 23%
  Population Healthy Nuclei (%): 43%
  Population Hoechst High Intensity Objects (%): 4%
  Population Membrane Permeable-Phenotype (%): 11%
  Population Mitochondria Different-Phenotype (%): 9%
  Population Mitotic Cells (%): 76%
  Population Normal (%): 95%
  Population Pyknosed Nuclei (%): 34%
  Population Tubulin-Different-Phenotype (%): 53%
  Total Cell Count: 105
[5]
  Population Apoptotic (%): 41%
  Population Fragmented Nuclei (%): 19%
  Population Healthy Nuclei (%): 62%
  Population Hoechst High Intensity Objects (%): 0%
  Population Membrane Permeable-Phenotype (%): 1%
  Population Mitochondria Different-Phenotype (%): 3%
  Population Mitotic Cells (%): 58%
  Population Normal (%): 99%
  Population Pyknosed Nuclei (%): 18%
  Population Tubulin-Different-Phenotype (%): 26%
  Total Cell Count: 161
[6]
  Population Apoptotic (%): 18%
  Population Fragmented Nuclei (%): 27%
  Population Healthy Nuclei (%): 49%
  Population Hoechst High Intensity Objects (%): 3%
  Population Membrane Permeable-Phenotype (%): 7%
  Population Mitochondria Different-Phenotype (%): 5%
  Population Mitotic Cells (%): 81%
  Population Normal (%): 96%
  Population Pyknosed Nuclei (%): 23%
  Population Tubulin-Different-Phenotype (%): 53%
  Total Cell Count: 144
[7]
  Population Apoptotic (%): 41%
  Population Fragmented Nuclei (%): 24%
  Population Healthy Nuclei (%): 57%
  Population Hoechst High Intensity Objects (%): 12%
  Population Membrane Permeable-Phenotype (%): 2%
  Population Mitochondria Different-Phenotype (%): 3%
  Population Mitotic Cells (%): 58%
  Population Normal (%): 87%
  Population Pyknosed Nuclei (%): 18%
  Population Tubulin-Different-Phenotype (%): 24%
  Total Cell Count: 218
[8]
  Population Apoptotic (%): 59%
  Population Fragmented Nuclei (%): 28%
  Population Healthy Nuclei (%): 50%
  Population Hoechst High Intensity Objects (%): 3%
  Population Membrane Permeable-Phenotype (%): 7%
  Population Mitotic Cells (%): 40%
  Population Normal (%): 96%
  Population Pyknosed Nuclei (%): 21%
  Population Tubulin-Different-Phenotype (%): 57%
  Total Cell Count: 107
[9]
  Population Apoptotic (%): 65%
  Population Fragmented Nuclei (%): 21%
  Population Healthy Nuclei (%): 59%
  Population Hoechst High Intensity Objects (%): 2%
  Population Membrane Permeable-Phenotype (%): 2%
  Population Mitochondria Different-Phenotype (%): 2%
  Population Mitotic Cells (%): 34%
  Population Normal (%): 97%
  Population Pyknosed Nuclei (%): 19%
  Population Tubulin-Different-Phenotype (%): 25%
  Total Cell Count: 156
[10]
  Population Apoptotic (%): 36%
  Population Fragmented Nuclei (%): 37%
  Population Healthy Nuclei (%): 43%
  Population Hoechst High Intensity Objects (%): 3%
  Population Membrane Permeable-Phenotype (%): 12%
  Population Mitochondria Different-Phenotype (%): 10%
  Population Mitotic Cells (%): 64%
  Population Normal (%): 96%
  Population Pyknosed Nuclei (%): 18%
  Population Tubulin-Different-Phenotype (%): 63%
  Total Cell Count: 137
[11]
  Population Apoptotic (%): 46%
  Population Fragmented Nuclei (%): 25%
  Population Healthy Nuclei (%): 57%
  Population Hoechst High Intensity Objects (%): 13%
  Population Membrane Permeable-Phenotype (%): 0%
  Population Mitochondria Different-Phenotype (%): 2%
  Population Mitotic Cells (%): 53%
  Population Normal (%): 86%
  Population Pyknosed Nuclei (%): 16%
  Population Tubulin-Different-Phenotype (%): 30%
  Total Cell Count: 205
[12]
  Population Apoptotic (%): 55%
  Population Fragmented Nuclei (%): 41%
  Population Healthy Nuclei (%): 49%
  Population Hoechst High Intensity Objects (%): 8%
  Population Membrane Permeable-Phenotype (%): 4%
  Population Mitochondria Different-Phenotype (%): 4%
  Population Mitotic Cells (%): 44%
  Population Normal (%): 91%
  Population Pyknosed Nuclei (%): 9%
  Population Tubulin-Different-Phenotype (%): 61%
  Total Cell Count: 108
